Screening data (PubChem BioAssay)
STAT1 act – activators of IFN-gamma induced STAT1 signaling. activation (% of control), % at 5.5 µM. AID 932. 200,000 tested, 2.6% active. NIH 3T3 STAT1-luciferase reporter, luminescence; 100% = IFN-gamma alone, no compound;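 active = activation above the screen-wide mean activation plus 3 SD, cut at about 130% in these data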;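 also: raw ratio to IFN-gamma control signal so 100% means no change and 0% no light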
STAT1 inh – inhibitors of IFN-gamma induced STAT1 signaling | NIH 3T3 STAT1-luciferase reporter, luminescence | inhibition, % at 5.5 µM | 200,000 tested, 0.35% active;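 active = inhibition above a set limit, the mean inhibition across all tested compounds plus 3 SD, cut at about 34% in these data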;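 also: 0% = IFN-gamma with DMSO and 100% = IFN-gamma with 300 µM nifuroxazide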
STAT3 blocker – STAT3 signaling inhibition. 190,000 tested, 0.89% active. inhibition, % at 5.5 µM. U3A cells, IL-6 STAT3-luciferase reporter, luminescence; host cell line lacks STAT1;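 active = inhibition above the mean inhibition across all screened compounds plus 3 SD, cut at about 44% in these data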;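 also: 0% = DMSO only wells and 100% = 100 µM nifuroxazide control wells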
APP 5'UTR act – activates APP 5'UTR luciferase reporter | activation, % at 2 µM | 190,000 tested, 1% active | SH-SY5Y APP 5'UTR luciferase reporter, luminescence; zero percent = DMSO vehicle wells;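 active = activation above a set limit, based on mean plus 3 SD of controls, cut at about 140% in these data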
NF-kB neuron act – NF-kB expression increase, human neuronal cells; 190,000 tested, 1.6% active; AID 1239; fold change at 12.5 µM; NF-kB reporter expression; active compounds read high; in the data active = fold change above about 3.3
STAT3 activator – STAT3 signaling activation | U3A cells, IL-6 STAT3-luciferase reporter, luminescence; 100% = signal with IL-6 EC80 alone | activation (% of control), % at 5.6 µM | 190,000 tested, 0.91% active;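 active = activation above the screen-wide mean of compound activation plus 3 SD, cut at about 130% in these data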;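 also: 0% = background luminescence of wells with medium and substrate only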
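Material: human STAT1-deficient U3A cells with stable STAT3-luciferase reporter / Probe or stimulus: IL-6 stimulus at 33 ng/mL final / Schedule: 1 h compound pre-exposure, 6 h IL-6 stimulation, 37 °C / Technique: luminescence / Read-out basis: percent of IL-6-only median luminescence / Control set: IL-6-only high control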
Numbers without * were called inactive; / = not tested or not shown. Most compounds without a hit are left out; they make up all but 5.1% or so of the library.

SMILES	STAT1 act	STAT1 inh	STAT3 blocker	APP 5'UTR act	NF-kB neuron act	STAT3 activator
CC(C)c1ccc(NC(=O)COc2ccccn2)cc1	130*	-34	20	42	1.3	88
Cc1cc(=O)n2nc(-c3ccc(C(F)(F)F)cc3)sc2n1	129*	-32	12	-2	1.4	94
Brc1ccc(-c2nc3ccccc3s2)s1	137*	-41	4	115	6.8*	105
Cc1nc(Nc2nc3ccccc3o2)nc(C)c1C	117	-19	41	143*	2.8	67
CC1CC(C)CN(S(=O)(=O)c2cc(C(=O)O)c(Cl)s2)C1 (centres undefined)	90	12	2	20	1.2	102
O=C(CC(Nc1ccc(Cl)cc1)C(=O)O)c1ccccc1 (centres undefined)	147*	-50	27	209*	2.4	80
O=C(Nc1nc(-c2ccc(F)cc2)cs1)c1cnccn1	95	5	14	-1	1.6	88
COc1ccc(OC)c(-c2csc(NC(=O)C3COc4ccccc4O3)n2)c1 (centres undefined)	97	2	20	4	1.4	88
Nc1[nH]n(-c2ccccc2)c(=O)c1N=Nc1ccccc1[N+](=O)[O-]	139*	-43	9	90	1.6	93
CC(=O)Nc1ccc2c(c1)ncn2C	98	7	-3	15	1.4	104
COc1ccc(NC(=O)CSc2nc3c([nH]c4ccccc43)c(=O)n2C)cc1	87	14	-28	7	0.9	135*
COc1ccc(-n2ncc3c(NCc4ccccn4)ncnc32)cc1	112	-15	8	64	1.1	99
CCc1nn2cc(C(=O)c3cc(C)ccc3O)cnc2c1-c1ccc(F)cc1	91	10	-1	0	1.1	103
O=C(Nc1nc2c(ccc3ccccc32)s1)c1cc([N+](=O)[O-])ccc1N1CCOCC1	131*	-35	-31	20	1.2	133*
CN(c1ccc(C(=O)NCCc2ccccc2)cc1)S(C)(=O)=O	141*	-37	-14	92	2.8	111
Cc1ccc(NC(=O)CCn2cnc3ccccc3c2=O)cc1Cl	131*	-34	14	-2	1.2	93
CCOC(=O)N1CCN(C(=O)c2ccc(NC(C)=O)cc2)CC1	95	5	3	1	1.1	101
Fc1ccc(OCc2nc3ccccc3s2)cc1	136*	-42	9	269*	5.2*	101
Cc1cnc2c(C(=O)O)cnn2c1	98	3	7	6	1.2	101
CCOC(=O)c1sc(-c2ccccc2)cc1N	132*	-47	-3	86	2.5	105
CC(C)NC(=O)CCc1nnc(Cc2cccc(C(F)(F)F)c2)o1	140*	-46	-9	40	2.5	112
c1ccc2oc(-c3csc(NCC4CCCO4)n3)cc2c1 (centres undefined)	148*	-52	27	169*	9.1*	81
COc1ccc(C2c3[nH]c4ccccc4c3CCN2Cc2ccoc2)c(F)c1 (centres undefined)	98	1	-16	-5	0.87	118
CC(=O)Nc1ccc(Oc2ccc(-c3noc(C)n3)cc2)cc1	106	-1	0	4	1.2	100
Cn1cnnc1SC(C(=O)c1ccccc1)c1ccccc1 (centres undefined)	102	-2	7	6	1.3	96
SMILES	STAT1 act	STAT1 inh	STAT3 blocker	APP 5'UTR act	NF-kB neuron act	STAT3 activator
CC(Cl)c1cc(-c2ncc(C(F)(F)F)cc2Cl)no1 (centres undefined)	111	-14	28	15	1.3	83
Cc1ccc(OCCSc2nc(N)cc(N)n2)cc1	138*	-43	8	74	2.5	101
CC(=O)C(C)Oc1cc(C)cc2oc(=O)c(C)c(C)c12 (centres undefined)	103	-3	16	-20	1	90
CCN=c1scc(-c2ccc(F)cc2)n1/N=C/c1ccccn1	138*	-41	24	107	5*	85
CC(C(=O)Nc1ccc(S(N)(=O)=O)cc1)N1CCc2ccccc21 (centres undefined)	96	3	-3	15	1.1	103
Cc1cc(/C=N\NC(=O)c2cccs2)c(C)n1-c1ccc2ncccc2c1	130*	-33	8	63	1	99
Cc1csc(NC(=O)c2cc3c(s2)CCCCC3)n1	38	68*	97*	129	1.3	20
O=C(CCS(=O)(=O)c1ccccc1)NCCS(=O)(=O)c1ccccc1	99	1	-1	0	1.1	103
C/C(N)=C(/C#N)C(=O)CSc1nnc(-c2ccc(OC(F)F)cc2)o1	148*	-52	-18	113	4.8*	117
CCN(CC)CCCNC(=O)C1CCN(C(=O)c2cc3sccc3n2Cc2ccc(F)cc2)CC1	100	-1	-8	6	0.83	110
CC(C)N1CCC2(CC1)N=C(c1ccc3c(c1)OCO3)CC(c1cc(Cl)ccc1O)N2 (centres undefined)	86	15	2	53	4.7*	102
Cc1cccc(-c2c3c(=O)n(C)c(=O)n(C)c3cn2-c2ccc(O)cc2)c1	91	10	0	11	/	101
Cc1c(C(=O)O)oc2ccc(S(=O)(=O)NC3CCCCCCC3)cc12	105	-5	8	-2	1.2	101
CNc1nc(N(C)C)nc(N(C)C)n1	94	6	-39	5	1.3	136*
Cn1c(Cc2csc(N)n2)nnc1SCC(=O)NCc1ccccc1	108	-4	-1	0	1.1	104
Cc1c(/C(O)=C2/C(=O)C(=O)N(Cc3cccnc3)C2c2ccccn2)cnn1-c1ccccc1 (centres undefined)	49	55*	64*	17	1	50
CCCc1nc(Nc2nc3ccccc3o2)nc(C)c1C(=O)OCC	144*	-48	0	33	3	104
O=c1c2ccccc2c(-c2ccccc2)nn1Cc1ccc(Cl)cc1	89	12	-5	-7	1.2	105
NC(=S)Nc1ncc(C(F)(F)F)cc1Cl	92	5	24	9	0.99	84
C/C(=N\NC(=O)c1c[nH]c2ccccc12)c1ccc2c(c1)OCO2	135*	-39	6	10	0.84	100
Nc1nc(Nc2ccccc2Br)nc(C(F)(F)F)n1	108	-8	9	9	1.4	93
COc1ccc(OC(=O)c2cnn(-c3ccccc3)c2C)cc1	150*	-55	4	106	5.9*	97
COc1ccc(COc2cc(-c3cccc(OC)c3)nc3ccc(NC(C)=O)cc23)cc1	105	-5	-4	0	1	101
Cc1cccc(CN2CCN(CC(=O)NCCCN3CCN(c4ccc(F)cc4)CC3)C2=O)c1	95	5	28	-5	0.68	80
CSc1ccc(/C=N/NC(=O)c2cccc(O)c2)cc1	97	4	47*	159*	4.5*	65
CC(C)Nc1nc(C#N)nc(NC(C)C)n1	92	8	-3	6	1.3	104
